# Measured values published in ChEMBL document CHEMBL5365542, “Difluoromethyl-1,3,4-oxadiazoles Are Selective, Mechanism-Based, and Essentially Irreversible Inhibitors of Histone Deacetylase 6” (J Med Chem, 2023).
# The source made the active and inactive calls. The rule behind the calls is not given here.
# How the values were obtained:
# [1] = biological target: T1, Protein deacetylase HDAC6 (Homo sapiens) (UniProt Q9UBN7); assay: (§1) Binding affinity to N-terminal GST tagged human recombinant HDAC6 (1 to 1215 residues) expressed in Sf9 insect cells using Z-Lys(Ac)-AMC as fluorogenic substrate assessed as single step slow binding mechanism by measuring linear relationship between Kobs and inhibitor concentration measured every 0.5 mins for 45 mins
# T1 sequence (whole entry): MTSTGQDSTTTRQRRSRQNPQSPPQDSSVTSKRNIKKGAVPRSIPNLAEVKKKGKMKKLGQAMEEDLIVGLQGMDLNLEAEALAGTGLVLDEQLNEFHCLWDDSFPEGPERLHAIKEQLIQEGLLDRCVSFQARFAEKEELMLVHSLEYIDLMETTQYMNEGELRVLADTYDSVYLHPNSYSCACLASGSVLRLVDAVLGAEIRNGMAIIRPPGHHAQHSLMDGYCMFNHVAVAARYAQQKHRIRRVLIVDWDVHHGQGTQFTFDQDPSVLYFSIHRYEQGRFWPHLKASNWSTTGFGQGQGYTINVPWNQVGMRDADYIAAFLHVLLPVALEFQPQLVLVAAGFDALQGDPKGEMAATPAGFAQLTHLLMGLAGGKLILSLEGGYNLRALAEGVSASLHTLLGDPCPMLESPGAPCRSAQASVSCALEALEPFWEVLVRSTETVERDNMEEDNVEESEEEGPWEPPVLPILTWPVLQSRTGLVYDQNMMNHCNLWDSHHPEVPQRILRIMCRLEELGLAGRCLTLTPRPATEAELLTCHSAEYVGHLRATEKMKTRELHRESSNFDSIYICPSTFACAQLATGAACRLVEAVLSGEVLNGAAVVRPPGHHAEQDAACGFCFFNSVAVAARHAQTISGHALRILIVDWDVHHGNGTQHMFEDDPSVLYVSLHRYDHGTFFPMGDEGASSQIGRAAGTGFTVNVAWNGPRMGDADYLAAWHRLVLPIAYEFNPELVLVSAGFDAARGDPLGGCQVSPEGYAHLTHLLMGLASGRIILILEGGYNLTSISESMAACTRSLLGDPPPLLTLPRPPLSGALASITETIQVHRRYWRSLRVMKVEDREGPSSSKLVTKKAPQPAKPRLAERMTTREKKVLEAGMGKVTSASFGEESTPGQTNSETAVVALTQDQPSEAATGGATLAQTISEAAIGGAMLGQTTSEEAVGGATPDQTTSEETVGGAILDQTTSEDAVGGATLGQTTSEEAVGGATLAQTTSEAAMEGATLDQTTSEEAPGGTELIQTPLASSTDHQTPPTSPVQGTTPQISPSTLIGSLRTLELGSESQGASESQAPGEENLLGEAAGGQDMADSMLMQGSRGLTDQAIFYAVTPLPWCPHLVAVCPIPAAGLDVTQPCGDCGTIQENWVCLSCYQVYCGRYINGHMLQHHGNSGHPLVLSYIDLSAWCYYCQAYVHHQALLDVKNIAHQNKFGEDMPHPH
# How it was run: (§2)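 Finals were 220 pg/μL enzyme, 93.0 μM ZMAL (5× KM; KM 19.27 μM) and 20 ng/μL trypsin. AMC read continuously (ex 360/em 460) at 37 °C. Curves fitted for kobs, then kobs vs [I] fitted; triplicates.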
# [2] = biological target: T1, Protein deacetylase HDAC6 (Homo sapiens); assay: (§3) Irreversible inhibition of N-terminal GST tagged human recombinant HDAC6 (1 to 1215 residues) expressed in Sf9 insect cells using Z-Lys(Ac)-AMC as fluorogenic substrate at 6.5 uM preincubated for 1 hr followed by 100-fold dilution and substrate addition measured every 0.5 mins for 60 mins by microplate reader analysis
# How it was run: (§4)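 It was then diluted 100-fold in buffer or in inhibitor at the original concentration. Finals were 220 pg/μL enzyme, 93 μM ZMAL and 20 ng/μL trypsin. AMC release was read every 0.5 min for 60 min at 37 °C; triplicates.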
# [3] = biological target: T1, Protein deacetylase HDAC6 (Homo sapiens); assay: as §1, with “induced-fit” for “single step slow binding”, “hyperbolic” for “linear”; how it was run: as §2
# [4] = biological target: T1, Protein deacetylase HDAC6 (Homo sapiens); assay: as §3, with “2.5” for “6.5”; how it was run: as §4
# [5] = biological target: T2, Histone deacetylase 6 (Danio rerio) (UniProt F8W4B7); assay: Irreversible inhibition of Danio rerio HDAC6 using RHKK(Ac)-AMC as fluorogenic substrate at 100 uM preincubated for 1 hr followed by dialysis for 21 hrs and substrate addition for 30 mins by microplate reader analysis; settings: Sf9
# T2 sequence (whole entry): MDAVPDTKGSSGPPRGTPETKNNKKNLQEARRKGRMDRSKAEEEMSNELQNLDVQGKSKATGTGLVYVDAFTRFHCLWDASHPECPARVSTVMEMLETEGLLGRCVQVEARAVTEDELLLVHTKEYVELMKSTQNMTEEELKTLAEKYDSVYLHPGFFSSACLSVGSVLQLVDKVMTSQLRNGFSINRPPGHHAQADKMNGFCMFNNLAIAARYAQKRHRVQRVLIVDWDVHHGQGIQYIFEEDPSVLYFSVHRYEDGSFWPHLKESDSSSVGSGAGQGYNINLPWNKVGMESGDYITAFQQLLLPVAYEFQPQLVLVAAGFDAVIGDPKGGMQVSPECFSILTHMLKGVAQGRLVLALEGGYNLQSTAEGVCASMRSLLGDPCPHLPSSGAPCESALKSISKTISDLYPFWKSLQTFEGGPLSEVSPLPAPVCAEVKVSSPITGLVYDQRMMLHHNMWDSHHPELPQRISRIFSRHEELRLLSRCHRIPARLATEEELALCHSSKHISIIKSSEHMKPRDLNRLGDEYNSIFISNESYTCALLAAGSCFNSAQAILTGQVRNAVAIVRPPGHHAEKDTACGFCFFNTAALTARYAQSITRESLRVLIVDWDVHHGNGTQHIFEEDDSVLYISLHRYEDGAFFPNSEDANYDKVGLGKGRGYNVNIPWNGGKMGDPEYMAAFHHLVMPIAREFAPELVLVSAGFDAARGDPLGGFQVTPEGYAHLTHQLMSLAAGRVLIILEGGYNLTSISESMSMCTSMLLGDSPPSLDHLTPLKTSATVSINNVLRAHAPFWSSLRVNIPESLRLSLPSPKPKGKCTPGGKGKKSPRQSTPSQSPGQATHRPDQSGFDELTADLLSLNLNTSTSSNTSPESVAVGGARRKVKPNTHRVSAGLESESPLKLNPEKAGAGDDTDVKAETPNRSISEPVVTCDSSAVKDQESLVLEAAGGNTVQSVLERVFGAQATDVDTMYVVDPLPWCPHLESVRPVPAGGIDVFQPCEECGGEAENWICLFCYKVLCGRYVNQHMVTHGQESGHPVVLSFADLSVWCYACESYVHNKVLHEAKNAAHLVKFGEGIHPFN
# How it was run: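 zCD2 at 1 μM was incubated with 100 μM inhibitor for 1 h, then dialysed at 4 °C against HEPES pH 7.5 buffer with 0.25% DMSO, overnight, sampled at 6 and 21 h. Each sample was mixed with 250 μM RHKK(Ac)-AMC (pre-mix level) for 30 min. Trypsin/TSA developer was then added and fluorescence read at ex 360/em 460. Triplicates.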
Compound,Activity [1],inhibition [2],Activity [3],inhibition [4],inhibition [5]
FC(F)(F)c1nnc(-c2cnc(NCc3ccccc3)nc2)o1,Active,inactive,–,–,–
FC(F)c1nnc(-c2cnc(NCc3ccccc3)nc2)o1,–,–,Active,Active,Active
